Test results as given in ChEMBL document CHEMBL1240422, “Design, synthesis and biological evaluation of 3,5-diaryl-isoxazoline/isoxazole-pyrrolobenzodiazepine conjugates as potential anticancer agents” (2010).
Calls of active or inactive are those of the source. No cut-off for these calls is given here.

Key:
A-375 [1] = assay: Cell cycle arrest in human A375 cells assessed as accumulation at G2/M phase at 4 uM after 24 hrs using propidium iodide staining by FACS; type: functional
In short: (§1)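 Treated A375 cells (24 h) were harvested with trypsin-EDTA and fixed in ice-cold 70% ethanol (4 °C, 30 min). After a PBS wash, they were incubated with 1 mg/mL RNase A (37 °C, 30 min) and stained with propidium iodide solution containing trisodium citrate and Triton X-100. DNA content was measured by flow cytometry on 20,000 events. Controls were DMSO-treated.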

A-375 [2] = assay: Cytotoxicity against human A375 cells at 4 uM after 24 hrs […]; type: functional, cell-based
A-375 [3] = assay: Cell cycle arrest in human A375 cells assessed as accumulation at G0/G1 phase at 4 uM after 24 hrs using propidium iodide staining by FACS; type: functional; in short: as §1
A-375 [4] = assay: Cell cycle arrest in human A375 cells assessed as accumulation at S phase at 4 uM after 24 hrs using propidium iodide staining by FACS; type: functional; in short: as §1
SN12C = assay: Anticancer activity against human SN12C cells after 48 hrs by SRB assay; type: functional
MDA-MB-435 = assay: Anticancer activity against human MDA-MB-435 cells after 48 hrs by SRB assay; type: functional; conditions: MDA-MB-435, 48 h
HT-29 = assay: Anticancer activity against human HT-29 cells after 48 hrs by SRB assay; type: functional; conditions: HT-29, 48 h
NCI-H23 = assay: Anticancer activity against human NCI-H23 cells after 48 hrs by SRB assay; type: functional; conditions: NCI-H23, 48 h
A549 = assay: Anticancer activity against human A549 cells after 48 hrs by SRB assay; type: functional; conditions: A549, 48 h
In short: (§2)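 Grown in RPMI 1640 with 10% FBS and 2 mM L-glutamine at 37 °C, 5% CO2. Seeded at densities set by doubling time, then preincubated 24 h. Continuous 48 h drug exposure at four concentrations (0.1, 1, 10, 100), triplicate wells. Fixed with cold TCA (final 10%) at 4 °C, 60 min. Stained with 0.4% SRB in 1% acetic acid, eluted with 10 mM Tris base, read at 540/690 nm. Percent growth versus control wells.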

MOLT-4 = assay: Anticancer activity against human MOLT4 cells after 48 hrs by SRB assay; type: functional; conditions: MOLT-4, 48 h
DU-145 = assay: Anticancer activity against human DU145 cells after 48 hrs by SRB assay; type: functional; conditions: DU-145, 48 h
NCI-H460 = assay: Anticancer activity against human NCI-H460 cells after 48 hrs by SRB assay; type: functional; conditions: NCI-H460, 48 h
UACC-62 = assay: Anticancer activity against human UACC62 cells after 48 hrs by SRB assay; type: functional; conditions: UACC-62, 48 h
HOP-92 = assay: Anticancer activity against human HOP92 cells after 48 hrs by SRB assay; type: functional; conditions: HOP-92, 48 h
OVCAR-8 = assay: Anticancer activity against human OVCAR8 cells after 48 hrs by SRB assay; type: functional; conditions: OVCAR-8, 48 h
[5] = Anticancer activity against human Hs 578T cells after 48 hrs by SRB assay; type: functional
SR = assay: Anticancer activity against human SR cells after 48 hrs by SRB assay; type: functional
RXF 393 = assay: Anticancer activity against human […] cells after 48 hrs by SRB assay; type: functional; conditions: RXF 393, 48 h
T47D = assay: Anticancer activity against human T47D cells after 48 hrs by SRB assay; type: functional
786-0 = assay: Anticancer activity against human 786-0 cells after 48 hrs by SRB assay; type: functional; conditions: 786-0, 48 h
CCRF-CEM = assay: Anticancer activity against human CCRF-CEM cells after 48 hrs by SRB assay; type: functional
SF-539 = assay: Anticancer activity against human SF539 cells after 48 hrs by SRB assay; type: functional; conditions: SF-539, 48 h
COLO 205 = assay: Anticancer activity against human COLO205 cells after 48 hrs by SRB assay; type: functional; conditions: COLO 205, 48 h; in short: as §2
SK-MEL-5 = assay: Anticancer activity against human SK-MEL-5 cells after 48 hrs by SRB assay; type: functional; conditions: SK-MEL-5, 48 h
CAKI-1 = assay: Anticancer activity against human Caki1 cells after 48 hrs by SRB assay; type: functional; conditions: CAKI-1, 48 h
SF-268 = assay: Anticancer activity against human SF268 cells after 48 hrs by SRB assay; type: functional; conditions: SF-268, 48 h
HCT-15 = assay: Anticancer activity against human HCT15 cells after 48 hrs by SRB assay; type: functional; conditions: HCT-15, 48 h
NCI-H322M = assay: Anticancer activity against human NCI-H322M cells after 48 hrs by SRB assay; type: functional
SW-620 = assay: Anticancer activity against human SW620 cells after 48 hrs by SRB assay; type: functional; conditions: SW-620, 48 h
SK-MEL-2 = assay: Anticancer activity against human SK-MEL-2 cells after 48 hrs by SRB assay; type: functional; conditions: SK-MEL-2, 48 h
HL-60(TB) = assay: Anticancer activity against human HL-60(TB) cells after 48 hrs by SRB assay; type: functional; conditions: HL-60, 48 h
HOP-62 = assay: Anticancer activity against human HOP62 cells after 48 hrs by SRB assay; type: functional; conditions: HOP-62, 48 h; in short: as §2
UO-31 = assay: Anticancer activity against human UO31 cells after 48 hrs by SRB assay; type: functional; conditions: UO-31, 48 h
BT-549 = assay: Anticancer activity against human BT549 cells after 48 hrs by SRB assay; type: functional; conditions: BT-549, 48 h
UACC-257 = assay: Anticancer activity against human UACC257 cells after 48 hrs by SRB assay; type: functional; conditions: UACC-257, 48 h
U-251 = assay: Anticancer activity against human U251 cells after 48 hrs by SRB assay; type: functional; conditions: U-251, 48 h
IGROV-1 = assay: Anticancer activity against human IGROV1 cells after 48 hrs by SRB assay; type: functional; conditions: IGROV-1, 48 h
OVCAR-4 = assay: Anticancer activity against human OVCAR4 cells after 48 hrs by SRB assay; type: functional; conditions: OVCAR-4, 48 h
SK-MEL-28 = assay: Anticancer activity against human SK-MEL-28 cells after 48 hrs by SRB assay; type: functional; conditions: SK-MEL-28, 48 h
SNB-19 = assay: Anticancer activity against human SNB19 cells after 48 hrs by SRB assay; type: functional; conditions: SNB-19, 48 h
PC-3 = assay: Anticancer activity against human PC3 cells after 48 hrs by SRB assay; type: functional; conditions: PC-3, 48 h; in short: as §2
HCT-116 = assay: Anticancer activity against human HCT116 cells after 48 hrs by SRB assay; type: functional; conditions: HCT-116, 48 h
Malme-3M = assay: Anticancer activity against human MALME-3M cells after 48 hrs by SRB assay; type: functional
A498 = assay: Anticancer activity against human A498 cells after 48 hrs by SRB assay; type: functional; conditions: A498, 48 h
SK-OV-3 = assay: Anticancer activity against human SKOV3 cells after 48 hrs by SRB assay; type: functional; conditions: SK-OV-3, 48 h
HCC 2998 = assay: Anticancer activity against human HCC2998 cells after 48 hrs by SRB assay; type: functional; conditions: HCC 2998, 48 h
MDA-MB-231 = assay: Anticancer activity against human MDA-MB-231 cells after 48 hrs by SRB assay; type: functional; conditions: MDA-MB-231, 48 h
KM12 = assay: Anticancer activity against human KM12 cells after 48 hrs by SRB assay; type: functional; conditions: KM12, 48 h
M14 = assay: Anticancer activity against human M14 cells after 48 hrs by SRB assay; type: functional; conditions: M14, 48 h
TK-10 = assay: Anticancer activity against human TK10 cells after 48 hrs by SRB assay; type: functional; conditions: TK-10, 48 h
SNB-75 = assay: Anticancer activity against human SNB75 cells after 48 hrs by SRB assay; type: functional; conditions: SNB-75, 48 h
NCI-H522 = assay: Anticancer activity against human NCI-H522 cells after 48 hrs by SRB assay; type: functional; conditions: NCI-H522, 48 h
MCF7 = assay: Anticancer activity against human MCF7 cells after 48 hrs by SRB assay; type: functional; conditions: MCF7, 48 h; in short: as §2
NCI-H226 = assay: Anticancer activity against human NCI-H226 cells after 48 hrs by SRB assay; type: functional; conditions: NCI-H226, 48 h
LOX IMVI = assay: Anticancer activity against human LOXIMVI cells after 48 hrs by SRB assay; type: functional
ACHN = assay: Anticancer activity against human ACHN cells after 48 hrs by SRB assay; type: functional
EKVX = assay: Anticancer activity against human EKVX cells after 48 hrs by SRB assay; type: functional
MDA-MB-468 = assay: Anticancer activity against human MDA-MB-468 cells after 48 hrs by SRB assay; type: functional; conditions: MDA-MB-468, 48 h
K562 = assay: Anticancer activity against human K562 cells after 48 hrs by SRB assay; type: functional; conditions: K562, 48 h
RPMI-8226 = assay: Anticancer activity against human RPMI8226 cells after 48 hrs by SRB assay; type: functional; conditions: RPMI-8226, 48 h
OVCAR-3 = assay: Anticancer activity against human OVCAR-3 cells after 48 hrs by SRB assay; type: functional; conditions: OVCAR-3, 48 h
OVCAR-5 = assay: Anticancer activity against human OVCAR5 cells after 48 hrs by SRB assay; type: functional; conditions: OVCAR-5, 48 h

For `COc1ccc(/C=C\c2cc(OC)c(OC)c(OC)c2)cc1O` [COMBRETASTATIN A4], the Activity (A-375 [1]) was 12.81%, the Activity (A-375 [2]) was “Active” and the Activity (A-375 [3]) was 49.08%. It also gave an Activity (A-375 [4]) of 38.1%.

`COc1ccc(C2CC(c3cc(OC)c(OC)c(OC)c3)=NO2)cc1OCCCCOc1cc2c(cc1OC)C(=O)N1CCC[C@H]1C=N2` (some centres not stated) gave a GI50 (SN12C) of 1580 nM, a GI50 (MDA-MB-435) of 3540 nM and a GI50 (HT-29) of 2750 nM. The GI50 (NCI-H23) was 1830 nM, the GI50 (A549) was 2330 nM and the GI50 (MOLT-4) was 1850 nM. It also gave a GI50 (DU-145) of 320 nM, a GI50 (NCI-H460) of 1850 nM and a GI50 (UACC-62) of 1520 nM. It also gave a GI50 (HOP-92) of 2470 nM, a GI50 (OVCAR-8) of 2550 nM and a GI50 [5] of 1100 nM. It also gave a GI50 (SR) of 1120 nM, a GI50 (RXF 393) of 1390 nM and a GI50 (T47D) of 1310 nM. For the same compound, the GI50 (786-0) was 1570 nM, the GI50 (CCRF-CEM) was 1410 nM and the GI50 (SF-539) was 1800 nM. It also gave a GI50 (COLO 205) of 1960 nM, a GI50 (SK-MEL-5) of 1470 nM and a GI50 (CAKI-1) of 3090 nM. For the same compound, the GI50 (SF-268) was 1890 nM, the GI50 (HCT-15) was 2270 nM and the GI50 (NCI-H322M) was 3460 nM. The GI50 (SW-620) was 1550 nM, the GI50 (SK-MEL-2) was 2030 nM and the GI50 (HL-60(TB)) was 1900 nM. For the same compound, the GI50 (HOP-62) was 1680 nM, the GI50 (UO-31) was 2090 nM and the GI50 (BT-549) was 1230 nM. It also gave a GI50 (UACC-257) of 2330 nM, a GI50 (U-251) of 1730 nM and a GI50 (IGROV-1) of 1570 nM. For the same compound, the GI50 (OVCAR-4) was 2070 nM, the GI50 (SK-MEL-28) was 2070 nM and the GI50 (SNB-19) was 1960 nM. The GI50 (PC-3) was 320 nM, the GI50 (HCT-116) was 1700 nM and the GI50 (Malme-3M) was 2880 nM. It also gave a GI50 (A498) of 1720 nM, a GI50 (SK-OV-3) of 3370 nM and a GI50 (HCC 2998) of 1580 nM. It also gave a GI50 (MDA-MB-231) of 1150 nM, a GI50 (KM12) of 1740 nM and a GI50 (M14) of 1730 nM. The GI50 (TK-10) was 3510 nM, the GI50 (SNB-75) was 1710 nM and the GI50 (NCI-H522) was 610 nM. For the same compound, the GI50 (MCF7) was 1750 nM, the GI50 (NCI-H226) was 1670 nM and the GI50 (LOX IMVI) was 1470 nM. For the same compound, the GI50 (ACHN) was 2410 nM, the GI50 (EKVX) was 3680 nM and the GI50 (MDA-MB-468) was 1340 nM. It also gave a GI50 (K562) of 1260 nM, a GI50 (RPMI-8226) of 1430 nM and a GI50 (OVCAR-3) of 1940 nM. For the same compound, the GI50 (OVCAR-5) was 3130 nM.
